Screens from PubChem BioAssay.
mIAP act: mouse IAP activation. muIAP, CDP-Star luminescence, 30 min; stronger effect = higher value; 1 = vehicle-only enzyme signal, 0 = enzyme-free wells. activation factor at 10 µM. actives 0.24% (n = 330,000). AID 2805;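 active = activation factor of at least 2 at 20 µM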
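System: Mouse IAP enzyme | Also added: CDP-Star substrate | Dosing: Compounds dispensed in DMSO | Schedule: 30 min enzyme-substrate-compound incubation at room temperature | Technique: Chemiluminescence readout | Control set: DMSO-only wells and no-enzyme negative control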
bIAP activator: intestinal alkaline phosphatase (bovine) activation | actives 0.17% (n = 200,000) | activation factor at 20 µM | purified bovine IAP, CDP-star luminescence, 30 min; stronger effect = higher value; fold of DMSO-control signal, blank-subtracted | AID 1016;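 active = activation factor of 2 or more at 20 µM, a signal rise over negative controls twice the positive control's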
mIAP block: blocks mouse intestinal alkaline phosphatase; purified mouse IAP, CDP-Star luminescence, 30 min; inhibition, % at 10 µM; actives 0.2% (n = 330,000);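 active = inhibition of at least 40% at 10 µM in the primary screen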;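 also: plate controls were DMSO with enzyme for no effect and no enzyme wells for full effect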
hIAP activ: human IAP activation; activation factor at 10 µM; P09923; actives 0.16% (n = 330,000); purified human IAP, CDP-Star luminescence, 30 min; stronger effect = higher value; 1 = vehicle-only enzyme, 0 = enzyme-free background;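 active = activation factor of the enzyme at least 2-fold when tested at 20 µM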
Target sequence (P09923 whole entry, looked up): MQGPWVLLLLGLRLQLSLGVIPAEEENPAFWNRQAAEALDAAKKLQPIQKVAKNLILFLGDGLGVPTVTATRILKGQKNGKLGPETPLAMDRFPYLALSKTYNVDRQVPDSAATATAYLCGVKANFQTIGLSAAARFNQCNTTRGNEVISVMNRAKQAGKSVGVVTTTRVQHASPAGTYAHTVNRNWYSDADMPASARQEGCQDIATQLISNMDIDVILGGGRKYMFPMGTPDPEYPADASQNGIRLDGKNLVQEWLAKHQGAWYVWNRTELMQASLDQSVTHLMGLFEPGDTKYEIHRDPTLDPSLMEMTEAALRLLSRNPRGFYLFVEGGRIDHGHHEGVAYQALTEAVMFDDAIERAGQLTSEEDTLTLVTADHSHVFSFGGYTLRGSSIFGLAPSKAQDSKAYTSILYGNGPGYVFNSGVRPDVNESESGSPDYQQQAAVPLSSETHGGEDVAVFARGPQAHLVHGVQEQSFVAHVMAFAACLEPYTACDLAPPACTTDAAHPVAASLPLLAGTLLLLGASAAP
bIAP inhibitor: blocks bovine intestinal alkaline phosphatase activity. purified bovine IAP, CDP-star luminescence, 30 min. inhibition, % at 20 µM. 190,000 tested, under 10 active. AID 1019;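 active = over 50% inhibition of intestinal alkaline phosphatase at 20 µM in the single-dose screen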
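test system = bovine IAP enzyme | medium = DEA buffer 100 mM, pH 9.8, with MgCl2 1.0 mM, ZnCl2 0.02 mM | detection = luminescence | dosing = single compound dose of 20 µM, 2% DMSO final | incubation = 30 min reaction at room temperature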
hIAP inh: blocks human intestinal alkaline phosphatase; inhibition, % at 10 µM; actives 0.12% (n = 330,000); purified IAP, CDP-Star luminescence, 30 min; AID 2544;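 active = inhibition reaching a set limit with compound at 10 µM in the primary screen, cut at about 35% in these data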;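 also: plate controls were DMSO wells with enzyme for no effect and no-enzyme buffer wells for full effect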
hIAP act confirm: human IAP activation confirmation | shares compounds with hIAP activ | purified IAP, CDP-Star luminescence, 30 min; stronger effect = lower value | activation (%Activity, negative = activation), % at 8.3 µM | actives 10% (n = 880);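 active = at least twofold enzyme activation in any of six single-dose repeats, which the averaged readout prints as negative percent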
Active calls of the source: *; / = no result shown. Most compounds without a hit are left out; they make up all but 0.72% or so of the library.

SMILES | mIAP act | bIAP activator | mIAP block | hIAP activ | bIAP inhibitor | hIAP inh | hIAP act confirm
Cc1ccccc1CN1CCC(n2nccc2NC(=O)CCCc2ccccc2)CC1 | 1.9 | / | -89 | 2.9* | / | -190 | 26
COc1ccc(NCc2ccc(OC)c(OC)c2)cc1 | 0.93 | 1 | 7 | 0.62 | 0 | 38* | -30
Cn1cc(S(=O)(=O)Nc2cccc(F)c2)c(=O)n(C)c1=O | 1.2 | 0.9 | -17 | 0.97 | 6 | 3 | /
O=C(Nc1cccc(C(F)(F)F)c1)Nc1ccc(N2CCCC2)c(S(=O)(=O)Nc2ccccc2Cl)c1 | 2.1* | 0.7 | -110 | 1.1 | 30 | -12 | /
CSCCC(NC(=O)c1ccccc1Cl)C(=O)NNC(=O)c1ccccc1O (stereo unspecified) | 0.71 | / | 29 | 1.5 | / | -55 | /
O=C(CNS(=O)(=O)c1ccc([N+](=O)[O-])cc1)N/N=C\c1ccc(O)cc1 | 0.93 | / | 7 | 1.1 | / | -5 | /
Cc1ccc(-n2c(SCC(N)=O)nnc2-c2cccnc2)c(C)c1 | 2* | 1 | -103 | 0.99 | 3 | 1 | /
COc1ccccc1N1CCN(S(=O)(=O)CCNC(=O)CC2CCCCC2)CC1 | 0.98 | / | 2 | 1.1 | / | -12 | /
Cc1cccc(NC(=S)NNC(=S)NCc2ccccc2)c1 | 0.94 | 0.9 | 6 | 1.2 | 7 | -21 | /
Oc1ccc(/C=N\Nc2cc(N3CCOCC3)nc(N3CCOCC3)n2)c(O)c1 | 0.85 | 1.1 | 15 | 0.9 | -8 | 10 | /
CC(Cc1cccs1)NC(=O)Nc1ccccc1 (stereo unspecified) | 1.1 | 0.7 | -11 | 1 | 26 | 0 | /
O=C(N/N=C/c1ccco1)c1cc(-c2ccc(Cl)s2)[nH]n1 | 0.96 | 1.3 | 4 | 2* | -26 | -101 | -66
Cc1c(Cl)cccc1NC(=O)C(=O)NNS(=O)(=O)c1ccc(F)cc1 | 0.8 | / | 20 | 2.4* | / | -139 | -20
CCOc1cc(/C=N/NC(=O)C(=O)N/N=C/c2ccc(O)c(OCC)c2)ccc1O | 0.82 | / | 18 | 0.62 | / | 38* | -48*
Cc1nn(C(=O)CCC(=O)NCc2cccc(F)c2)c2ccccc12 | 0.98 | / | 2 | 0.61 | / | 39* | 5
CCNS(=O)(=O)c1ccc(CCC(=O)N2CCCC2)cc1 | 1 | / | -3 | 0.58 | / | 42* | 4
COc1ccc(NC(=O)c2cc(-c3cc(C)c(C)cc3O)n[nH]2)c(OC)c1 | 1 | / | -4 | 2.1* | / | -112 | -19
O=C(CSc1nnc(NC(=O)c2ccc(S(=O)(=O)N3CCOCC3)cc2)s1)Nc1ccccc1C(F)(F)F | 1 | 1.1 | -4 | 0.13 | -13 | 87* | 0
CCOP(=O)(OCC)/C(C#N)=C/c1ccc([N+](=O)[O-])cc1 | 1.1 | / | -8 | 1.1 | / | -9 | /
c1ccc(COc2ccc(Nc3ncnc4nc[nH]c34)cc2)cc1 | 1.1 | 1.3 | -9 | 2.4* | -26 | -144 | -22
COc1c(-c2ccc(O)cc2)oc2cc(O)cc(O)c2c1=O | 0.87 | / | 13 | 0.71 | / | 28 | /
Cc1ccccc1C(=O)N1CCC(C(=O)Nc2cccc(F)c2)CC1 | 1.1 | 1.1 | -9 | 1.2 | -12 | -16 | /
Nc1cccc2cnccc12 | 0.96 | 1 | 4 | 1.1 | 0 | -13 | /
O=C(CN1CCN(S(=O)(=O)c2ccc3ccccc3c2)CC1)Nc1ccc2c(c1)CCC2 | 0.83 | 0.9 | 17 | 2* | 12 | -104 | -3
Nc1nnc(Cc2cccc(Br)c2)s1 | 1 | / | -3 | 2.1* | / | -106 | -41
SMILES | mIAP act | bIAP activator | mIAP block | hIAP activ | bIAP inhibitor | hIAP inh | hIAP act confirm
Cc1ccc2ncc(S(=O)(=O)c3ccccc3)c(N3CCCCC3C)c2c1 (stereo unspecified) | 0.93 | / | 7 | 0.89 | / | 11 | /
O=C(NCc1ccccn1)C(=O)N/N=C/c1ccccc1O | 0.96 | / | 4 | 3* | / | -198 | 3
CCN(CC(=O)NCc1ccc(F)cc1)C(=O)c1ccc2c(c1)OCO2 | 0.94 | / | 6 | 0.95 | / | 5 | /
CSc1cccc(NC(=O)C2CCCN(S(=O)(=O)c3ccc(F)cc3)C2)c1 (stereo unspecified) | 1.4 | 0.9 | -35 | 1.1 | 12 | -15 | /
COC(=O)c1cc(NC(=O)Cn2nc(C)n3cccc3c2=O)cc(C(=O)OC)c1 | 1 | / | -4 | 0.61 | / | 39* | -4
COC(=O)c1ccc(N2NC(=O)/C(=C/c3cc(OC)c(O)c(OC)c3)C2=O)cc1 | 0.87 | / | 13 | 0.63 | / | 37* | -48
